This note sets out measurements from PubChem BioAssay.

Test [1] in a line: inhibitors of TNFa-induced NFkB p65 translocation, primary screen, imaging, HUVEC, MLSMR starter and 10KST1 sets (AID 438;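 active means inhibition above 20% together with a positive visual image hit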;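 further: compound added about 3h40 before a 20 min TNFalpha stimulation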;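 on inhibition: signal is the nuclear over cytoplasmic p65 intensity ratio per well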). The following applies: HUVEC TNFa-induced p65 nuclear translocation; cell count: measured here: nuclei count (cytotoxicity indicator), at 2.08 µM; inhibition: at 2 µM, stronger effect = higher value, 0% TNFa-plus-vehicle, 100% no-TNFa wells.
The nature of test [2]: inhibitors of mutant huntingtin aggregation, primary screen, imaging, exon1htt(103Q)mCFP cells, high-content imaging (AID 483;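 active means visual image review flags a hit and inhibition of aggregation exceeds 20%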;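 further: compound exposure lasted 3 days before fixation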;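 on nuclei count: percent of the per-plate median nuclei count of sample wells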). The following applies: exon1htt(103Q)mCFP cell line, aggregate imaging, at 2 µM; inhibition of aggregation: stronger effect = higher value; nuclei count: measured here: cell count, toxicity.
A short description of test [3]: inhibitors of E-selectin induction by TNFa, primary screen, imaging, HUVEC, immunofluorescence, MLSMR starter and 10KST1 sets (AID 487;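 active means visually confirmed hit in the image check and inhibition above 20%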;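 on inhibition: signal is fraction of cell area covered by stained E-selectin grains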;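 on nuclei count: 100% = median nuclei count of all wells on the same plate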). The following applies: HUVEC TNFalpha-induced E-selectin immunofluorescence imaging, at 2 µM; inhibition: stronger effect = higher value; nuclei count: measured here: cell number, toxicity.
Test [4] concerns the target Voltage-gated potassium channel subunit beta-2 (Rattus norvegicus) (UniProt P62483). The experiment in a line: KvBeta enzyme negative modulators, primary screen, biochemical, NADPH fluorescence (AID 622;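 active means fluorescence slope higher than the sample average by over 3 SD, cut at about -0.22 in these data, passing the limit was not always enough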;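 further: slope of raw intensity against log time taken from 70 to 1610 s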). Conditions: recombinant KvBeta, 4-cyanobenzaldehyde reduction, at 10 µM, stronger effect = higher value.
Test [5] has the same target. The experiment in a line: KvBeta positive modulators, primary screen, biochemical, NADPH fluorescence (AID 623;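 active means NADPH fluorescence slope more negative than the mean of all samples by about 3 SD, 99.7% confidence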;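 further: fluorescence intensity change per second fitted from 20 to 320 s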). The following applies: Recombinant KvBeta, NADPH fluorescence decrease slope, 10 min; at 10 µM; stronger effect = lower value.
Test [6] deals with Muscarinic acetylcholine receptor M4 (Homo sapiens) (UniProt P08173). The experiment in a line: compounds altering M4/GIRK thallium flux, either direction, primary screen, M4 allosteric agonist project, cell-based, HEK293 M4/GIRK, BTC-AM (AID 625).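 Further: thallium influx through GIRK channels coupled to M4 in HEK293 cells with BTC-AM dye.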 The following applies: at 10 µM, actives lie on both sides. The essentials:
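Material – HEK293 cells with M4 receptor and GIRK channels · Buffer or medium – pH 7.3 thallium assay buffer · Doses – one dose, 10 µM final · Timing – cells overnight at 37 °C, BTC-AM loading 1 h, reads 2 min total · Measured by – kinetic fluorescence with BTC-AM dye · Controls – carbachol and DMSO controls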

A short description of test [7]: inhibitors of Sendai virus-induced IRF3 signaling, primary screen, TLR/RLR signaling modifier project, cell-based, Sendai virus stimulus, luciferase, 10K MLSCN set (AID 602276;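 active means inhibition at or above 50% at 10 µM; inactive means inhibition below 50%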;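 further: firefly luciferase from ISG56 promoter only with Renilla not read in this screen; 0% = Sendai virus plus DMSO and 100% = medium plus DMSO without virus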). The following applies: HEK293 RL24 IRF3 luciferase reporter, at 10 µM, stronger effect = higher value. Background: A reporter such as luciferase makes a cellular process visible.
Test [8] is described as follows: inhibitors of poly I:C-induced TLR3 signaling, primary screen, cell-based, poly I:C stimulus, luciferase, 10K MLSCN set (AID 602277;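 active means inhibition of the reporter signal at or above 50%; inactive means inhibition below 50%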). Conditions: HEK293-TLR3 RL24 IRF3 luciferase reporter, at 10 µM, stronger effect = higher value.

Activity calls are given as the source filed them.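 How the source made its calls, unless noted: active means fluorescence slope after compound addition differing from the mean of all tested samples at 99.7% confidence, mostly higher but some lower; inactive means the rest.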

Sequence of Voltage-gated potassium channel subunit beta-2 (Rattus norvegicus) (P62483 whole entry, looked up): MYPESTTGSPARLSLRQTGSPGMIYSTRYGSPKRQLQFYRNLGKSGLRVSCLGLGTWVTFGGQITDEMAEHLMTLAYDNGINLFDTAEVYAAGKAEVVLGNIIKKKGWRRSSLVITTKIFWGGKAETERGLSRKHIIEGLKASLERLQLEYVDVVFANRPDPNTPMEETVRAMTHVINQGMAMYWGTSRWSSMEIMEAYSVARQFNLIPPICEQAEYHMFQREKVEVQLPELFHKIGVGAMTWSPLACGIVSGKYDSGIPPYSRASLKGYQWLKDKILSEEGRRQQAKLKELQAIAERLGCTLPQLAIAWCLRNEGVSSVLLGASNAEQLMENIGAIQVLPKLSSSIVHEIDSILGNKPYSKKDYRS
Sequence of Muscarinic acetylcholine receptor M4 (Homo sapiens) (P08173 whole entry, looked up): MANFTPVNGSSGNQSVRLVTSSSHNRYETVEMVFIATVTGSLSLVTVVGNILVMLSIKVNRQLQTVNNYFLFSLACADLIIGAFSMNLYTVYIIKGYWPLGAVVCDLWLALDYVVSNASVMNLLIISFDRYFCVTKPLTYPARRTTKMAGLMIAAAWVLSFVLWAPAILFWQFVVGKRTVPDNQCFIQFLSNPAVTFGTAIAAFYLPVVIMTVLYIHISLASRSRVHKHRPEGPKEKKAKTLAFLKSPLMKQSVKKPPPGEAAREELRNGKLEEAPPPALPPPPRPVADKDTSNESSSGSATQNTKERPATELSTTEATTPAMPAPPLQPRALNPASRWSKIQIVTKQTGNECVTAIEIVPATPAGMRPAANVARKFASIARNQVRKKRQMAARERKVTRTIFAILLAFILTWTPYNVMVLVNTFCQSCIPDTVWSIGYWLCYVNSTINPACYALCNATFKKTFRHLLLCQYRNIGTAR

Usually inhibition stands for the relative decrease from the control value, in per cent. For the compound `CCN(CC)c1ccc2c(c1)CCCN2`, the cell count in test [1] is 669. Also, the inhibition in test [1] was 6.8% (inactive); in test [3], -36.1% (inactive); in test [7], 8.33% (inactive); in test [8], 1.7% (inactive). For the same compound, the inhibition of aggregation in test [2] was 2.8% (inactive). Also, the results for the nuclei count in test [2] and in test [3] were 91% and 126%, respectively. The fluorescence slope was -0.559 (inactive) in test [4] and 0.00991 (inactive) in test [6]. Besides, in test [5], the NADPH fluorescence slope is 3.7e-05 (inactive).

For the compound `COC(=O)Cn1c(C)nc2c(sc3nc(C)cc(C)c32)c1=O`, the cell count in test [1] is 674. Further, the inhibition in test [1] is -5% (inactive); in test [3] it was 16% (inactive); in test [7] it was -40.7% (inactive); in test [8], -91.2% (inactive). Moreover, the inhibition of aggregation in test [2] was 14.7% (inactive). Also, the nuclei count in test [2] worked out at 81.2%; in test [3] it was 100%. In addition, the fluorescence slope in test [4] is -0.603 (inactive); in test [6] it was 0.00473 (inactive). Also, the NADPH fluorescence slope in test [5] was -2e-05 (inactive).

Turning to `CCOC(=O)c1c(C)oc2ccc(O)c(CN(C)C)c12`, the cell count in test [1] came out at 663. In addition, the inhibition was 1.9% (inactive) in test [1], -211% (inactive) in test [3], 8.53% (inactive) in test [7] and 20% (inactive) in test [8]. The inhibition of aggregation in test [2] is 16.5% (inactive). Besides, the nuclei count in test [2] is 105%; in test [3] it was 108%. Besides, the results for the fluorescence slope in test [4] and in test [6] were -0.551 (inactive) and 0.00733 (inactive), respectively. In test [5], the NADPH fluorescence slope is -6.7e-06 (inactive).

On to `CCNC(=O)Cn1cnc2c1c(=O)n(C)c(=O)n2C`, for which, in test [1], the cell count came to 315. For the same compound, the inhibition in test [1] is -12.5% (inactive); in test [3], 7.8% (inactive); in test [7] it was 12.1% (inactive); in test [8], 14.3% (inactive). In test [2], the inhibition of aggregation is 4.3% (inactive). In addition, the nuclei count in test [2] amounted to 113%; in test [3], 106%. In addition, the fluorescence slope in test [4] was -0.617 (inactive); in test [6] it was 0.00466 (inactive). Besides, in test [5], the NADPH fluorescence slope is 7.5e-06 (inactive).

Consider `O=C(Nc1ncnc2sc3c(c12)CCCCC3)c1ccco1`, for which the cell count in test [1] is 260. The inhibition is -7% (inactive) in test [1], 62.2% (inactive) in test [3], 21.8% (inactive) in test [7] and 22.6% (inactive) in test [8]. The inhibition of aggregation in test [2] is 32.4% (active). In addition, the results for the nuclei count in test [2] and in test [3] were 85.3% and 65.2%, respectively. For the same compound, the results for the fluorescence slope in test [4] and in test [6] were -0.542 (inactive) and 0.0064 (inactive), respectively. For the same compound, the NADPH fluorescence slope in test [5] is -1.4e-05 (inactive).

As to `CCOc1cccc(Oc2ccc(C(F)(F)F)cn2)c1`, the cell count in test [1] was 664. In addition, the inhibition in test [1] was -8% (inactive); in test [3], 8.4% (inactive); in test [7] it was 5.91% (inactive); in test [8], 3.43% (inactive). In addition, the inhibition of aggregation in test [2] was -17.4% (inactive). Besides, the nuclei count in test [2] was determined as 120%; in test [3] it was 97.3%. Besides, the values for the fluorescence slope in test [4] and in test [6] were -0.526 (inactive) and 0.00424 (inactive), respectively. Also, the NADPH fluorescence slope in test [5] is 1.7e-05 (inactive).

Turning to `O=C(NCCN1CCOCC1)c1ccc2c(c1)N(Cc1ccccc1)C(=O)CS2`, the cell count in test [1] was found to be 773. Moreover, the inhibition in test [1] was -9.5% (inactive); in test [3], 20.7% (inactive); in test [7] it was -1.65% (inactive); in test [8], 8.57% (inactive). In test [2], the inhibition of aggregation is -8.5% (inactive). Moreover, the figures for the nuclei count in test [2] and in test [3] were 102% and 105%, respectively. Also, the fluorescence slope in test [4] is -0.564 (inactive); in test [6] it was 0.00419 (inactive). In test [5], the NADPH fluorescence slope was 2e-05 (inactive).

On to `CCCCc1ccc(NC(=O)COCC)cc1`, for which the cell count in test [1] came out at 366. The inhibition was -2.7% (inactive) in test [1], -34.5% (inactive) in test [3], -24.8% (inactive) in test [7] and -77.1% (inactive) in test [8]. The inhibition of aggregation in test [2] is -8.1% (inactive). Besides, the nuclei count is 110% in test [2] and 98.4% in test [3]. The results for the fluorescence slope in test [4] and in test [6] were -0.585 (inactive) and 0.00366 (inactive), respectively. Also, in test [5], the NADPH fluorescence slope is 1.7e-05 (inactive).

Regarding `CC(C)=CC/C=C1\CCC(C(=O)O)C(C(=O)O)C1` (centres undefined), the cell count in test [1] is 661. Also, the inhibition in test [1] was -6.8% (inactive); in test [3], -30.8% (inactive); in test [7] it was 15.6% (inactive); in test [8], 13.1% (inactive). For the same compound, the inhibition of aggregation in test [2] was -3.8% (inactive). In addition, the nuclei count in test [2] turned out to be 116%; in test [3], 100%. For the same compound, the fluorescence slope in test [4] is -0.52 (inactive); in test [6] it was 0.00515 (inactive). Besides, the NADPH fluorescence slope in test [5] is -1.4e-05 (inactive).

With `COCCSc1ccccc1C(=O)Nc1cc(C)on1`, the cell count in test [1] is 587. For the same compound, the inhibition in test [1] is 3.3% (inactive); in test [3], 22.8% (inactive); in test [7] it was 14.3% (inactive); in test [8] it was 20.9% (inactive). In addition, the inhibition of aggregation in test [2] was -4.3% (inactive). Besides, the nuclei count turned out to be 92.3% in test [2] and 90.6% in test [3]. Besides, the fluorescence slope is -0.568 (inactive) in test [4] and 0.00516 (inactive) in test [6]. For the same compound, the NADPH fluorescence slope in test [5] was -2.5e-05 (inactive).

Regarding `CCOCCn1cnc2sc(C(=O)NCC(=O)OCC)c(C)c2c1=O`, the cell count in test [1] came to 425. Further, the inhibition in test [1] is 7.9% (inactive); in test [3], -256% (inactive); in test [7], -2.53% (inactive); in test [8], -16% (inactive). The inhibition of aggregation in test [2] is -1.3% (inactive). Moreover, the nuclei count in test [2] came to 107%; in test [3], 165%. For the same compound, the fluorescence slope in test [4] is -0.55 (inactive); in test [6], 0.00587 (inactive). The NADPH fluorescence slope in test [5] was -2.6e-05 (inactive).

In the case of `CCCn1c(NC(=O)C2COc3ccccc3O2)nc2ccccc21` (centres undefined), the cell count in test [1] was 496. In addition, the inhibition in test [1] is 1% (inactive); in test [3], -56% (inactive); in test [7], 15.8% (inactive); in test [8], 17.5% (inactive). For the same compound, in test [2], the inhibition of aggregation is -4.8% (inactive). The nuclei count in test [2] worked out at 98.3%; in test [3], 102%. In addition, the fluorescence slope in test [4] was -0.467 (inactive); in test [6] it was 0.00578 (inactive). Besides, the NADPH fluorescence slope in test [5] was 0.000114 (inactive).

As to `N#Cc1nc(-c2cccs2)oc1NCc1ccc(Cl)cc1`, the cell count in test [1] came out at 341. The inhibition in test [1] was -8.1% (inactive); in test [3], 47.2% (inactive); in test [7], 18.3% (inactive); in test [8], 10.5% (inactive). Further, in test [2], the inhibition of aggregation was 19.1% (inactive). The nuclei count amounted to 98.9% in test [2] and 106% in test [3]. Also, the fluorescence slope in test [4] is -0.526 (inactive); in test [6] it was 0.00571 (inactive). Moreover, the NADPH fluorescence slope in test [5] was -2e-05 (inactive).

In the case of `C=C(C)CSc1nnc(-c2cccc(S(=O)(=O)N(C)C)c2)n1-c1cc(OC)ccc1OC`, in test [1], the cell count was 712. The inhibition is -12.2% (inactive) in test [1], -12.6% (inactive) in test [3], 18.8% (inactive) in test [7] and 34.6% (inactive) in test [8]. Also, in test [2], the inhibition of aggregation was 31.2% (active). Besides, the nuclei count in test [2] was 123%; in test [3] it was 107%. Moreover, the values for the fluorescence slope in test [4] and in test [6] were -0.576 (inactive) and 0.00586 (inactive), respectively. The NADPH fluorescence slope in test [5] was 4e-05 (inactive).
